Data reported in ChEMBL document CHEMBL2151003, “Synthesis and antitumor activity of ring A modified glycyrrhetinic acid derivatives” (Eur J Med Chem, 2011).
Calls of active or inactive are those of the source.

Columns and labels:
8505C = test: Cytotoxicity against human 8505C cells after 96 hrs by SRB assay; format: functional, cell-based
Summary of the method: (§1)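 Monolayer cultures in RPMI 1640 with 10% heat-inactivated FBS and penicillin/streptomycin, 37 °C, 5% CO2. Exponentially growing cells were seeded, then treated 24 h later with serial dilutions (0–30 µM; DMSO or DMF ≤0.5% final) for 96 h. Cells were fixed with 10% TCA at 4 °C, stained with 0.4% SRB and solubilized in 10 mM Tris base; A570 was read. IC50 came from semi-log dose–response curves, ≥3 independent experiments.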

SW-1736 = test: Cytotoxicity against human SW1736 cells after 96 hrs by SRB assay; format: functional, cell-based; summary of the method: as §1
A549 [1] = test: Cytotoxicity against human A549 cells after 96 hrs by SRB assay; format: functional, cell-based; summary of the method: as §1
[2] = Cytotoxicity against human A253 cells after 96 hrs by SRB assay; format: functional, cell-based; summary of the method: as §1
MCF7 = test: Cytotoxicity against human MCF7 cells after 96 hrs by SRB assay; format: functional, cell-based; summary of the method: as §1
[3] = Cytotoxicity against human 518A2 cells after 96 hrs by SRB assay; format: functional, cell-based; summary of the method: as §1
[4] = Cytotoxicity against human Lipo cells after 96 hrs by SRB assay; format: functional, cell-based; summary of the method: as §1
DLD-1 = test: Cytotoxicity against human DLD1 cells after 96 hrs by SRB assay; format: functional, cell-based; summary of the method: as §1
A2780 = test: Cytotoxicity against human A2780 cells after 96 hrs by SRB assay; format: functional, cell-based; summary of the method: as §1
HCT-116 = test: Cytotoxicity against human HCT116 cells after 96 hrs by SRB assay; format: functional, cell-based; summary of the method: as §1
A-431 = test: Cytotoxicity against human A431 cells after 96 hrs by SRB assay; format: functional, cell-based; summary of the method: as §1
HT-29 = test: Cytotoxicity against human HT-29 cells after 96 hrs by SRB assay; format: functional, cell-based; summary of the method: as §1
A549 [5] = test: Induction of apoptosis in human A549 cells assessed as apoptotic effect at 20 uM after 24 to 48 hrs by trypan blue cell counting analysis; format: functional
Summary of the method: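 A549 cells (approx. 500,000 per flask) were grown 24 h, then given compound-containing medium for about 24–48 h. Collected cells were pelleted, washed in PBS and mixed 1:1 with 0.4% trypan blue in PBS, pH 7.2. An automated counter distinguished cells with intact and with damaged membranes. Results are % apoptosis ± standard error, 6 experiments each.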

A549 [6] = test: Induction of apoptosis in human A549 cells assessed as appearance of green fluorescent cells at 20 uM after 24 to 48 hrs by acridine orange/ethidium bromide staining based fluorescence microscopy; format: functional, cell-based
Summary of the method: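 Approx. 500,000 A549 cells per flask were grown 24 h, then exposed to compound-containing medium for 24–48 h. Cells from the supernatant were pelleted, washed and resuspended in PBS, mixed with AO/EB and examined by fluorescence microscopy. Green fluorescence was scored as apoptotic and red nuclei as necrotic; the read-out is qualitative.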

C=C(C)[C@@H]1CC[C@]2(C)[C@H](C(=O)C=C3[C@@H]4C[C@@](C)(C(=O)OCC)CC[C@]4(C)CC[C@]32C)[C@@]1(C)CCC(=O)O
> 30 µmol: IC50 (8505C) | IC50 (SW-1736) | IC50 (A549 [1]) | IC50 [2] | IC50 (MCF7) | IC50 [3] | IC50 [4] | IC50 (DLD-1) | IC50 (A2780)

CCOC(=O)[C@@]1(C)CC[C@]2(C)CC[C@]3(C)C(=CC(=O)[C@@H]4[C@@]5(C)C[C@H]6O[C@H]6C(C)(C)[C@@H]5CC[C@]43C)[C@@H]2C1
> 30 µmol: IC50 (A549 [1]) | IC50 [2] | IC50 (MCF7) | IC50 [3] | IC50 (HCT-116) | IC50 [4] | IC50 (A-431) | IC50 (DLD-1) | IC50 (HT-29)

CCOC(=O)[C@@]1(C)CC[C@]2(C)CC[C@]3(C)C(=CC(=O)[C@@H]4[C@@]5(C)CCC(=O)C(C)(C)[C@@H]5CC[C@]43C)[C@@H]2C1
> 30 µmol: IC50 (8505C) | IC50 (SW-1736) | IC50 (A549 [1]) | IC50 [2] | IC50 (MCF7) | IC50 [3] | IC50 [4] | IC50 (DLD-1) | IC50 (A2780)

COC(=O)[C@@]1(C)CC[C@]2(C)CC[C@]3(C)C(=CC(=O)[C@@H]4[C@@]5(C)Cc6nccnc6C(C)(C)[C@@H]5CC[C@]43C)[C@@H]2C1
> 30 µmol: IC50 (8505C) | IC50 (SW-1736) | IC50 (A549 [1]) | IC50 [2] | IC50 (MCF7) | IC50 [3] | IC50 [4] | IC50 (DLD-1) | IC50 (A2780)

COC(=O)[C@@]1(C)CC[C@]2(C)CC[C@]3(C)C(=CC(=O)[C@@H]4[C@@]5(C)CC[C@H](OC(=O)CCC(=O)O)C(C)(C)[C@@H]5CC[C@]43C)[C@@H]2C1
> 30 µmol: IC50 (8505C) | IC50 (A549 [1]) | IC50 [2] | IC50 [3] | IC50 [4] | IC50 (DLD-1)

COC(=O)[C@@]1(C)CC[C@]2(C)CC[C@]3(C)C(=CC(=O)[C@@H]4[C@@]5(C)CC[C@H](OS(=O)(=O)c6ccc(C)cc6)C(C)(C)[C@@H]5CC[C@]43C)[C@@H]2C1
> 30 µmol: IC50 (8505C) | IC50 (A549 [1]) | IC50 [2] | IC50 [3] | IC50 [4] | IC50 (DLD-1)

C=C(C)[C@@H]1CC[C@]2(C)[C@H](C(=O)C=C3[C@@H]4C[C@@](C)(C(=O)OCC)CC[C@]4(C)CC[C@]32C)[C@@]1(C)CCC(=O)OCC
5.89 µmol: IC50 (A2780)
> 30 µmol: IC50 (8505C) | IC50 (A549 [1]) | IC50 [2] | IC50 [4] | IC50 (DLD-1)
25.42 µmol: IC50 (MCF7)
9.28 µmol: IC50 [3]
26.74 µmol: IC50 (SW-1736)

COC(=O)[C@@]1(C)CC[C@]2(C)CC[C@]3(C)C(=CC(=O)[C@@H]4[C@@]5(C)CC[C@H](OC(=O)[C@@H](N)CSSC[C@H](N)C(=O)O[C@H]6CC[C@]7(C)[C@H]8C(=O)C=C9[C@@H]%10C[C@@](C)(C(=O)OC)CC[C@]%10(C)CC[C@@]9(C)[C@]8(C)CC[C@H]7C6(C)C)C(C)(C)[C@@H]5CC[C@]43C)[C@@H]2C1
active: Activity (A549 [6])
18.75 µmol: IC50 (A549 [1])
16.82 µmol: IC50 (SW-1736)
> 30 µmol: IC50 (DLD-1)
15.1 µmol: IC50 (8505C)
24.54 µmol: IC50 [3]
22.6 µmol: IC50 [4]
19.07 µmol: IC50 [2]
40.91%: Activity (A549 [5])

COC(=O)[C@@]1(C)CC[C@]2(C)CC[C@]3(C)C(=CC(=O)[C@@H]4[C@@]5(C)CCC(=O)C(C)(C)[C@@H]5CC[C@]43C)[C@@H]2C1
> 30 µmol: IC50 (8505C) | IC50 (A549 [1]) | IC50 [2] | IC50 (MCF7) | IC50 [3] | IC50 [4] | IC50 (DLD-1) | IC50 (A2780)
29.09 µmol: IC50 (SW-1736)

COC(=O)[C@@]1(C)CC[C@]2(C)CC[C@]3(C)C(=CC(=O)[C@@H]4[C@@]5(C)CC[C@H](OC(=O)[C@H](CSC(=O)OC(C)(C)C)NC(=O)OC(C)(C)C)C(C)(C)[C@@H]5CC[C@]43C)[C@@H]2C1
> 30 µmol: IC50 (8505C) | IC50 (SW-1736) | IC50 (A549 [1]) | IC50 [2] | IC50 [3] | IC50 [4] | IC50 (DLD-1)

CCOC(=O)[C@@]1(C)CC[C@]2(C)CC[C@]3(C)C(=CC(=O)[C@@H]4[C@@]5(C)CC=CC(C)(C)[C@@H]5CC[C@]43C)[C@@H]2C1
> 30 µmol: IC50 (A549 [1]) | IC50 [2] | IC50 (MCF7) | IC50 [3] | IC50 (HCT-116) | IC50 [4] | IC50 (A-431) | IC50 (DLD-1) | IC50 (HT-29)

CCOC(=O)[C@@]1(C)CC[C@]2(C)CC[C@]3(C)C(=CC(=O)[C@@H]4[C@@]5(C)CCC(=O)OC(C)(C)[C@@H]5CC[C@]43C)[C@@H]2C1
15 µmol: IC50 (A2780)
20.58 µmol: IC50 (MCF7)
28.73 µmol: IC50 [2]
12.71 µmol: IC50 (SW-1736)
> 30 µmol: IC50 (8505C) | IC50 (A549 [1]) | IC50 [3] | IC50 [4] | IC50 (DLD-1)

CCOC(=O)[C@@]1(C)CC[C@]2(C)CC[C@]3(C)C(=CC(=O)[C@@H]4[C@@]5(C)CC[C@H](OC(=O)CCC(=O)O)C(C)(C)[C@@H]5CC[C@]43C)[C@@H]2C1
> 30 µmol: IC50 (8505C) | IC50 (A549 [1]) | IC50 [2] | IC50 [4] | IC50 (DLD-1)
28.99 µmol: IC50 [3]

COC(=O)[C@@]1(C)CC[C@]2(C)CC[C@]3(C)C(=CC(=O)[C@@H]4[C@@]5(C)CC[C@H](OC(=O)[C@H](CO[Si](C)(C)C(C)(C)C)NC(=O)OC(C)(C)C)C(C)(C)[C@@H]5CC[C@]43C)[C@@H]2C1
> 30 µmol: IC50 (8505C) | IC50 (A549 [1]) | IC50 [3] | IC50 [4] | IC50 (DLD-1)
28.59 µmol: IC50 [2]

CCCCCCCCO/N=C1\CC[C@]2(C)[C@H]3C(=O)C=C4[C@@H]5C[C@@](C)(C(=O)OC)CC[C@]5(C)CC[C@@]4(C)[C@]3(C)CC[C@H]2C1(C)C
19.73 µmol: IC50 (A2780)
26.35 µmol: IC50 (MCF7)
17.77 µmol: IC50 (SW-1736)
> 30 µmol: IC50 (8505C) | IC50 (A549 [1]) | IC50 [2] | IC50 [3] | IC50 [4] | IC50 (DLD-1)

COC(=O)[C@@]1(C)CC[C@]2(C)CC[C@]3(C)C(=CC(=O)[C@@H]4[C@@]5(C)CC[C@H](OC(=O)[C@@H](N)CSCc6ccccc6)C(C)(C)[C@@H]5CC[C@]43C)[C@@H]2C1
17.9 µmol: IC50 (A549 [1])
16.72 µmol: IC50 [4]
15.69 µmol: IC50 (SW-1736)
16.78 µmol: IC50 [3]
active: Activity (A549 [6])
15.45 µmol: IC50 (8505C)
15.84 µmol: IC50 [2]
60.64%: Activity (A549 [5])
> 30 µmol: IC50 (DLD-1)

COC(=O)[C@@]1(C)CC[C@]2(C)CC[C@]3(C)C(=CC(=O)[C@@H]4[C@@]5(C)CC[C@H](OC(=O)[C@H](CSCc6ccccc6)NC(=O)OC(C)(C)C)C(C)(C)[C@@H]5CC[C@]43C)[C@@H]2C1
> 30 µmol: IC50 (8505C) | IC50 (SW-1736) | IC50 (A549 [1]) | IC50 [2] | IC50 [3] | IC50 [4] | IC50 (DLD-1)

COC(=O)[C@@]1(C)CC[C@]2(C)CC[C@]3(C)C(=CC(=O)[C@@H]4[C@@]5(C)CC/C(=N\OC(C)C)C(C)(C)[C@@H]5CC[C@]43C)[C@@H]2C1
> 30 µmol: IC50 (8505C) | IC50 (SW-1736) | IC50 (A549 [1]) | IC50 [2] | IC50 (MCF7) | IC50 [3] | IC50 [4] | IC50 (DLD-1) | IC50 (A2780)

CCOC(=O)[C@@]1(C)CC[C@]2(C)CC[C@]3(C)C(=CC(=O)[C@@H]4[C@@](C)(CCC(=O)O)[C@H](C(C)(C)O)CC[C@]43C)[C@@H]2C1
> 30 µmol: IC50 (8505C) | IC50 (SW-1736) | IC50 (A549 [1]) | IC50 [2] | IC50 (MCF7) | IC50 [3] | IC50 [4] | IC50 (DLD-1) | IC50 (A2780)
